The experiment deals with T1, OR52D1 (Homo sapiens) (UniProt Q9H346).
T1 sequence (whole entry): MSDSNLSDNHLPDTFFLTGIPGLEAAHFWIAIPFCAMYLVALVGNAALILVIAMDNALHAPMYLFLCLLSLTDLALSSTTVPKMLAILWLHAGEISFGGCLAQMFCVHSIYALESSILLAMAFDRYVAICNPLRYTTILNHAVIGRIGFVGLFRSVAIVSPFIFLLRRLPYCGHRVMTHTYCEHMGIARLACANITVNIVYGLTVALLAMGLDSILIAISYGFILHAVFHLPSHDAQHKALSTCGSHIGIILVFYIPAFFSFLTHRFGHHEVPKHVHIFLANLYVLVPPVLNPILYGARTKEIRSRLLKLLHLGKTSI
To be noted: stereoisomer not certain. The essentials: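 Whether a receptor–molecule pair is responsive (active) rests on the original authors' judgment that its measured signal was statistically different from baseline. Pairs without that judgment are non-responsive (inactive). Sources used varied assay methods, commonly transient luciferase assays in mammalian cell lines.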
As for `COc1ccccc1`, the “odorant receptor agonist call” value is “active”. The entry for `CC1CCC(C(C)C)C(=O)C1` (configuration not stated) is “inactive”; for `CC(C)=CCCC(C)CC=O` (configuration not stated) it is “inactive”. As for `CCCCCCCCO`, the “odorant receptor agonist call” value was “inactive”. Consider `CCCCCCCC(C)O` (configuration not stated), for which the “odorant receptor agonist call” value is “active”. As for `CCCCCCC(C)O` (configuration not stated), the “odorant receptor agonist call” value is “inactive”. For `CC(C)=CCCC(C)=CC#N`, the “odorant receptor agonist call” value was “active”.

Regarding `CCCCCCCCCC(=O)OC`, the “odorant receptor agonist call” value is “inactive”.

Turning to `c1cscn1`, the “odorant receptor agonist call” value is “active”. Regarding `CCCCOC(=O)CCC`, the “odorant receptor agonist call” value is “active”.

Turning to `CCCCCCCC(=O)OCC`, the “odorant receptor agonist call” value is “inactive”.

With `CCCCCCCCCCO`, the “odorant receptor agonist call” value was “inactive”.

For `c1ccc2[nH]ccc2c1`, the “odorant receptor agonist call” value is “inactive”. For `CSC`, the “odorant receptor agonist call” value is “inactive”. Turning to `CCCCCCC(C)=O`, the “odorant receptor agonist call” value is “inactive”. For `O=c1ccc2ccccc2o1` the value was “inactive”. In the case of `C=C(C)C1CC=C(C)CC1` (configuration not stated), the “odorant receptor agonist call” value was “inactive”. `CCCCCCCCCCC(C)=O`: the “odorant receptor agonist call” value is “inactive”. As to `c1ccc2ncccc2c1`, the “odorant receptor agonist call” value was “inactive”. As for `CCC(=O)O`, the “odorant receptor agonist call” value was “active”. The entry for `CCCCCCC1CCC(=O)O1` (configuration not stated) is “inactive”; for `O=C(O)C=Cc1ccccc1` it is “active”; for `CCCCCC=O` it is “inactive”. Take `CCCCCCO`: the “odorant receptor agonist call” value was “inactive”.

Turning to `CCOC(=O)C(C)C`, the “odorant receptor agonist call” value is “inactive”.

As for `CCCCCCCCC(=O)OCC`, the “odorant receptor agonist call” value was “inactive”. For `CCCCCCCC(C)=O`, the “odorant receptor agonist call” value is “inactive”.

For the origin of these results see the M2OR odorant receptor database.
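Also: active if original authors judged signal statistically different from baseline.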
